Screening results as filed in PubChem.
Sampled rows, rich in hits. Any-hit rate of the full collection: about 1%.
XBP1 UPR activ: adaptive UPR (XBP1) activation | CHO-XBP1 luciferase reporter, IRE1-XBP1 UPR activation, luminescence; percent of tunicamycin response, DMSO as zero | activation, % at 20 µM | 330,000 compounds, 0.33% hits;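 active = versus positive control, 20 µM dose yields 30% or more activation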
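assay system = CHO-XBP1 luciferase reporter cells | amount = 1000 cells/well | buffer or medium = F12 plus 10% FBS | compound dosing = single point, 20 µM final compound, 1% DMSO | incubation = 16-18 h cell attachment at 37 °C, then 6 h compound exposure | detection = Steady-Glo luminescence read | controls = tunicamycin 10 µg/mL and vehicle-only wells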
T cell HTS: T cell immune modulators affecting CD8 T cell-vesicle binding | response (vesicle binding), % at 7 µM | 330,000 compounds, 0.068% hits | 2C CD8+ T cell-vesicle binding, flow cytometry; stronger effect = lower value;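 active = response, share of CD8 T cells binding vesicles, and their 90th percentile fluorescence all below set limits, cut at about 80% in these data, passing the limit was not always enough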;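 also: values below 100% mean blocked vesicle binding to the CD8+ T cells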
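incubation = binding step 1.5 h, 37 °C, antibody labelling 20 min, ice | test system = 2C mouse CD8+ T cells | read-out basis = percent CD8+ FL2 mean versus row control | controls = Peptide-free naked vesicles (low) and QL9 vesicles with 0.7% DMSO vehicle (high) | detection = flow cytometry of vesicle-bound cells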
UPR CHOP act: activators of apoptotic arm of unfolded protein response (CHOP); CHO-CHOP luciferase reporter, UPR activation, luminescence; percent of tunicamycin response over DMSO baseline; activation, % at 10 µM; 330,000 compounds, 0.34% hits; AID 449763;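 active = at 10 µM dose, activation of 40% or more, normalized to positive control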
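measured by = luciferase luminescence | assay system = CHO-CHOP cells, stable luciferase reporter of PERK-eIF2a-CHOP signalling | amount = 500 reporter cells seeded per well | timing = 6 h compound exposure at 37 °C after overnight seeding | controls = positive tunicamycin 10 µg/mL, negative DMSO alone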
Beta2AR agonist: human beta-2 adrenergic receptor agonism by FAP. P07550. Am2.2-beta2AR cells, FAP receptor internalization, flow cytometry. response, % (test concentration not listed). 340,000 compounds, 0.43% hits. AID 504454;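 active = response above a set limit, near 3 SD of response in nonfluorescent compounds, cut at about 42% in these data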
Target sequence (P07550 whole entry, looked up): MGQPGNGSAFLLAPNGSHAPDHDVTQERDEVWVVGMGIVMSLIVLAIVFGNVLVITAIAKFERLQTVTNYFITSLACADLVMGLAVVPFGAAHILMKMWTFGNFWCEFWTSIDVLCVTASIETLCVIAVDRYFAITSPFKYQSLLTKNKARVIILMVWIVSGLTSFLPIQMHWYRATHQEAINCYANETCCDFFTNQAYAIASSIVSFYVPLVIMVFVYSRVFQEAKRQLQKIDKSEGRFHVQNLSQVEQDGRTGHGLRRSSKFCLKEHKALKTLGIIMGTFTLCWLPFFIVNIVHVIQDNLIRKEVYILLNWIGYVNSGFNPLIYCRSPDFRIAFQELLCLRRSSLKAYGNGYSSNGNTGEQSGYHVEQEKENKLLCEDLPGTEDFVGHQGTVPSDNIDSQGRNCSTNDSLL
UPR XBP1 confirm: confirmation of adaptive unfolded protein response (XBP1) activators; activation, % at 20 µM; 1,000 compounds, 63% hits; shares compounds with XBP1 UPR activ; CHO-XBP1 IRE1-XBP1 luciferase reporter, luminescence;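 active = reporter signal at least 30% of the positive control's activation in two or more of four replicate wells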
Each line names hits and unclear results; the compound was inactive in the other large screens (follow-up assays come after a bar, where shown).

c1cc(SC2CCCCC2)cc(-c2nc3cnccn3c2NC2CCCCC2)c1	XBP1 UPR activ 196, Beta2AR agonist 50 | UPR XBP1 confirm 171
O=C(N/N=C/c1ccc(Br)cc1)c1ccc(NC(=O)c2ccccc2)cc1	none (no result: XBP1 UPR activ, T cell HTS, UPR CHOP act)
CCn1nc(C)cc1C(=O)Sc1cccc(Cl)c1	XBP1 UPR activ 49 | UPR XBP1 confirm inactive
CCOC(=O)c1nnc(-c2ccc(C)cc2)nc1Sc1ccccc1Cl	XBP1 UPR activ 33 | UPR XBP1 confirm 48
CCN(CC)S(=O)(=O)c1ccc(C)c(C)c1	none
NC1=NC[C@@H](CC2CCCCC2)N1CCc1cc(C(F)(F)F)cc(C(F)(F)F)c1	XBP1 UPR activ 49 | UPR XBP1 confirm 55
O=C(C1CCC(CNS(=O)(=O)c2cccc3nsnc23)CC1)N1CC=C(c2ccccc2)CC1 (stereo unspecified)	none
NC1=NC[C@H](Cc2ccccc2)N1CCc1cccc(F)c1	none
COc1ccccc1-c1cn[nH]c1-c1ccc(OCc2ccc([N+](=O)[O-])cc2)cc1O	XBP1 UPR activ 42 | UPR XBP1 confirm inactive
COc1ccc(OC)c(C(O)CNC(=O)CN)c1 (stereo unspecified)	none
COc1ccc(/C=C/C(=O)NC(=S)NCCc2ccc(OC)c(OC)c2)cc1	XBP1 UPR activ 69 | UPR XBP1 confirm inactive
COc1ccc(/C=N/Nc2cc(C)nc3ccc(Br)cc23)cc1	XBP1 UPR activ 32 | UPR XBP1 confirm 36
Cc1ccc2nc(/C(C#N)=C/c3ccc(O)c(O)c3)[nH]c2c1	XBP1 UPR activ 43 | UPR XBP1 confirm 33
COc1ccc(C(=O)/C=C/c2ccccc2)c(OC)c1	none
COCCCNC(=O)C(CC(N)=O)NC(=O)OCc1ccccc1 (stereo unspecified)	none
Cc1cc(N2C(=O)C(=O)/C(=C(/O)c3ccc(F)cc3)C2c2ccc(Cl)cc2)no1 (stereo unspecified)	XBP1 UPR activ 33 | UPR XBP1 confirm inactive
Cc1cc(Cl)c2oc(C(=O)NCCN3CCOC3=O)c(C)c2c1	none
Cc1ccc(S(=O)(=O)c2cc3c(=O)n4cccc(C)c4nc3n(Cc3ccncc3)c2=N)cc1	XBP1 UPR activ 49 | UPR XBP1 confirm inactive
O=C(NCCC(NS(=O)(=O)OCC(Cl)(Cl)Cl)c1ccccc1)C(F)(F)F (stereo unspecified)	none
Brc1cc2c(cc1/C=N/Nc1nc3ccccc3s1)OCO2	XBP1 UPR activ 33 | UPR XBP1 confirm 155
C/C(N)=C(/C#N)C(=O)COC(=O)c1ccccc1Cc1ccccc1	none
COc1cc(C[C@@H](C)[C@@H](C)Cc2ccc(O)c(OC)c2)ccc1O	none
O=C(Nc1ccc(N2CCCC2)cc1)c1ccc(Br)o1	none
Cc1cccc(Nc2nc(-c3cccs3)cs2)n1	none
Oc1cccc(/C=N/Nc2cc(N3CCOCC3)nc(N3CCOCC3)n2)c1	none
COc1ccc(C)cc1NCc1cc(=O)oc2cc(-c3ccccc3)c(O)cc12	XBP1 UPR activ 53 | UPR XBP1 confirm inactive
COc1ccc(C2NCCc3c2[nH]c2ccccc32)cc1COc1ccc(F)cc1 (stereo unspecified)	XBP1 UPR activ 32 | UPR XBP1 confirm 39
O=C(OCc1nc2ccccc2s1)[C@@H]1CCCN1S(=O)(=O)c1ccccc1F	none
Nc1nc(SCc2ccc(Cl)cc2Cl)nc2nc3c(cc12)CCCC3	XBP1 UPR activ 59 | UPR XBP1 confirm 133
CN(C)c1ccc(/C=N/NC(=O)c2ccc(NC(=O)c3ccccc3)cc2)cc1	XBP1 UPR activ 189 | UPR XBP1 confirm 83
Oc1ccc(C=NNC(=S)Nc2cccnc2)nc1	none (no result: XBP1 UPR activ, T cell HTS, UPR CHOP act)
Cc1cc(C)c2c(n1)sc1c(-c3ccccc3)c(C#N)c(N)nc12	XBP1 UPR activ 91 | UPR XBP1 confirm 48
O=C(c1ccc(S(=O)(=O)N2CCCC2)cc1)N1CCCCC1	none
O=C(NCC1OCCc2ccccc21)c1ccc(NC(=O)c2ccc(Cl)cc2)cc1 (stereo unspecified)	XBP1 UPR activ 38 | UPR XBP1 confirm inactive
Cc1ccc(C)c(S(=O)(=O)NCC(=O)Nc2sc3c(c2C(N)=O)CCC(C)C3)c1 (stereo unspecified)	XBP1 UPR activ 32 | UPR XBP1 confirm inactive
CN(CCCC(=O)N1CCN(c2ncccn2)CC1)S(=O)(=O)c1ccc(F)cc1	none
COc1cc2[nH]c3c(Cl)ncnc3c2cc1OC	none
COc1cc2[nH]c3c(N4CCN(c5ccc(Cl)cc5)CC4)ncnc3c2cc1OC	XBP1 UPR activ 39 | UPR XBP1 confirm 33
COc1cc2c(cc1NC(=S)NC(=O)/C=C/c1ccco1)oc1ccccc12	XBP1 UPR activ 52 | UPR XBP1 confirm 77
COc1ccc(CCNC(=O)/C=C\c2ccccc2)cc1OC	none
COCCCn1c(=NC(C)=O)c(C#N)cc2c(=O)n3cccc(C)c3nc21	none
C=CCn1c(O)c(C2=c3ccccc3=NC2=O)sc1=Nc1ccc(O)cc1	XBP1 UPR activ 34 | UPR XBP1 confirm 32
CC(C)c1ccc(NC(=O)NC2CCN(CC(=O)Nc3cccc4ccccc34)CC2)cc1	none
O=C(Nc1ccc(-n2nncc2-c2ccco2)cc1)c1cccc(F)c1	none
Cc1c(NC(=O)CSc2ccc(Cl)cc2)cccc1-c1nc2cc(Cl)ccc2o1	XBP1 UPR activ 42 | UPR XBP1 confirm 59
CCOC(=S)SCC(=O)Nc1nc(-c2ccc(Br)cc2)cs1	XBP1 UPR activ 93 | UPR XBP1 confirm 164
COc1ccc(C(=O)Oc2cc3c4c(c2)C(C)=CC(C)(C)N4C(=O)C3=O)cc1OC	XBP1 UPR activ 65 | UPR XBP1 confirm 31
Cc1cc(NC(=O)CSc2ccc(-c3nc4cc(C)c(C)cc4[nH]3)cn2)no1	XBP1 UPR activ 58 | UPR XBP1 confirm 31
CC(C)(C)c1ccc2c(c1)OC(C(=O)N/N=C\c1ccncc1)CO2 (stereo unspecified)	none
O=C(Nc1ccc(F)cc1)c1nc(S(=O)(=O)Cc2ccccc2)ncc1Cl	none
COC(=O)C1C(O)=C(C=Nc2cccc3ccccc23)C(=O)CC1(C)C (stereo unspecified)	XBP1 UPR activ 121 | UPR XBP1 confirm 110
COc1cc(NC2CCCCC2O)c2nc(-c3ccc(Cl)cc3)ccc2c1 (stereo unspecified)	XBP1 UPR activ 31 | UPR XBP1 confirm inactive
Cc1ccccc1NC(=O)Cn1nnc(-c2ccc(CN3CCC(C)CC3)cc2)n1	none
COC(=O)CSc1cc(C)nc2ccc(OC)cc12	none
O=C1NC(=S)N/C1=C\C=C\c1ccccc1	XBP1 UPR activ 39 | UPR XBP1 confirm inactive
CCCC(=O)Nc1cccc(NC(=O)CN2CCN(c3ccccc3OC)CC2)c1	none (no result: XBP1 UPR activ, T cell HTS, UPR CHOP act)
COc1cccc(CNC(=O)CCC2CCCN(C3CCOCC3)C2)c1 (stereo unspecified)	none
